bCat nuc transl – modulators of beta-catenin nuclear translocation; AID 1665; HeLa beta-catenin nuclear translocation, immunofluorescence imaging; 190,000 compounds, 0.3% hits; nuclear translocation activity, % at 5 µM;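 active = nuclear translocation activity above 50% at 5 µM, with a well cell count of 50 or more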;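 note: per-cell ratio of nuclear to cytoplasmic median beta-catenin stain intensity; plate controls were DMSO negative control for no effect and GSK-3 inhibitor IX positive control for full effect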
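Test system: HeLa cells, endogenous beta-catenin; Compound: single 5 µM dose plus 0.02–20 µM confirmation series; Times: compound exposure 24 h at 37°C; Signal: fluorescence imaging of beta-catenin antibody stain plus DAPI; Read-out: % activation, nuclear-to-cytoplasmic median beta-catenin signal ratio per cell.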
Dynein cargo inh – dynein cargo transport inhibition; 3617.4 mouse cells, GR-EGFP nuclear translocation imaging; test concentration mostly 20 µM; stimulated with dexamethasone, 1 µM; hits give low values; 220,000 compounds, 0.47% hits; z-score, hits read low;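 active = plate z-score of nuclear minus cytoplasmic receptor signal below a set negative limit, without overly bright fluorescence or cell loss, cut at about -3.5 in these data, passing the limit was not always enough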;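 note: z-score of nuclear minus cytoplasmic ring GR-EGFP intensity difference per well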
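Medium: Induction medium lacking tetracycline, stripped serum | Probe or stimulus: 1.0 µM final dexamethasone stimulus | Schedule: 48 h induction, then 1 h compound, then 30 min agonist, 37 °C | Signal: Automated 10x imaging of fixed Hoechst-stained cells | Evaluation: Per-cell GR-EGFP intensity, nucleus versus surrounding cytoplasmic ring, well-averaged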
MT stabilizer – stabilizes microtubules in HeLa cells; AID 2205; 200,000 compounds, 0.83% hits; HeLa tubulin immunostaining HCS, 24 h; share of cells brighter than vehicle mean+2SD; % tubulin-high responders, % at 10 µM;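 active = plate Z-score above 3 for both tubulin-high and condensed-nucleus cell shares, with cell loss under 80%, at 10 µM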;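 note: anti alpha tubulin signal scored within the nucleus-defined area of each cell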
L major viab – Leishmania major promastigote growth inhibition; Leishmania major promastigotes, resazurin fluorescence viability; inhibition, % at 10 µM; 200,000 compounds, 9% hits; in the data active = inhibition above about 50%;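 note: promastigotes grown with compound for 44 hours at 28 °C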
HSV augment – HSV replication enhancement | AID 1956 | HSV replication augmentation in cells, fold increase | maximum fold increase | 220,000 compounds, 0.005% hits; in the data active = maximum fold increase above about 1.5; tested in PC3 cells
* marks the source's active call; other numbers are inactive results; i = inactive; u = inconclusive; x = not tested or not shown. Hits are enriched below; roughly 8.9% of the tested compounds scored in any of these assays.

SMILES	bCat nuc transl	Dynein cargo inh	MT stabilizer	L major viab	HSV augment
O=C1CN(S(=O)(=O)c2ccccc2)c2ccccc2N1	1	-0.59	1	-3	i
O=c1[nH]c2ccccc2nc1/C=C(\O)c1cccs1	1	0.35	1	3	u
CCOc1ccc(Br)cc1C1C(C(=O)OC)=C(N)Oc2cc(N(C)C)ccc21 (centres undefined)	15	-0.5	43	100*	u
CCCN(CCO)Cc1cccc(Oc2ccccc2)c1	2	-0.66	5	97*	i
Cc1cc(C(=O)CN2CCCC(C)C2)c(C)n1-c1ccc(F)cc1 (centres undefined)	-2	-0.86	4	73*	i
Cc1c(O)c(CN2CCCCC2)cc2c1oc(=O)c1ccccc12	1	-0.43	2	8	i
COc1ccc(-c2csc(C3=C(O)CN(Cc4ccc(Cl)cc4)C3=N)n2)cc1OC	-4	-0.66	1	58*	i
CS(=O)(=O)N1CCN(c2ccccc2NC(=O)c2ccc(-c3ccc(Br)cc3)o2)CC1	2	-1.5	1	53*	i
Cc1ccc(CC(=O)N2CCN(c3ccccc3F)CC2)cc1	-1	-0.52	2	2	i
Cc1cccc(N=Nc2c(C)nn(-c3ccccc3)c2N)c1C	0	-0.12	6	13	i
NCCc1c(-c2ccccc2)n(-c2ccccc2)c2ccccc12	30	-1.5	10	101*	i
CCc1cc2c(=O)c(-c3cnn(-c4ccccc4)c3)c(C)oc2cc1OCC(=O)Nc1cccc(C)c1	1	1.8	2	66*	i
C=CCn1c(N)c(C(=O)OCCC)c2nc3ccccc3nc21	1	0.059	3	100*	i
CC1CC(C)(C)NC(=S)N1CCC(=O)N1CCN(c2ccccc2)CC1 (centres undefined)	3	1.4	5	7	i
COc1ccc(N(C)S(=O)(=O)c2cccc(C(=O)Nc3cc(OC)ccc3OC)c2)cc1	1	0.029	3	82*	i
O=S(=O)(NCC(c1ccco1)N1CCN(c2ccc(F)cc2)CC1)c1ccc(F)cc1 (centres undefined)	-4	-0.55	4	75*	i
O=C(CN1CCN(Cc2ccc3c(c2)OCO3)CC1)Nc1ccc2c(c1)OCO2	-2	0.39	2	92*	i
COc1ccccc1COCC(O)CN(Cc1ccco1)Cc1ccccc1O (centres undefined)	1	-1.4	4	82*	i
Cc1cc(C)nc(NCC(O)COc2ccccc2C)n1 (centres undefined)	2	1.4	4	5	i
CCN1CCN(Cc2cc(=O)oc3ccc(C)cc23)CC1	0	0.26	x	x	i
Cc1ccc(NC(=O)c2ccccc2Cl)c(Cl)c1	-3	-0.31	4	3	i
C=C(C)C(=O)Nc1cccc(C2=NOC3(C2)C[C@@H](C(N)=O)N(C(=O)[C@H]2CCC(=O)N2)C3)c1 (some centres undefined)	-1	0.76	x	x	i
O=C(CCCO)c1ccc2c(c1)OCCO2	-2	-0.62	2	-1	i
NC(=O)CN1CCN(c2cccc(Cl)c2)CC1	1	-1.3	2	-7	i
CC1CCN(CCOc2cccc(Br)c2)CC1	0	-0.28	4	71*	i
SMILES	bCat nuc transl	Dynein cargo inh	MT stabilizer	L major viab	HSV augment
O=C(c1ccc(COc2ccccc2Br)cc1)N1CCCCC1	-3	0.29	3	70*	i
COCCn1c(CN2CCN(c3ccc(F)cc3)CC2)nc2c1c(=O)n(C)c(=O)n2C	-3	-1.2	5	-10	i
O=C(O)c1cc(NC(=O)c2ccc(Cl)c([N+](=O)[O-])c2)cc(C(=O)O)c1	-2	-0.35	6	-9	i
CCOc1ccc(-n2c(SCc3nc(-c4cccs4)no3)nnc2-c2ccncc2)cc1	x	0.59	4	62*	i
COc1ccc(-c2[nH]c3ccccc3c2SCCNC(=O)c2ccccc2)cc1	-2	2.4	4	40	x
Cc1cc(OCCOCCN2CCCC2)ccc1C(C)C	-2	2	5	100*	i
COc1ccc(OCCSc2nnc(C)n2-c2ccccc2)cc1	-1	-0.98	3	-2	i
COc1cc(C2C(C#N)=C(N)N(Nc3ccccc3)C3=C2C(=O)CC(C)(C)C3)ccc1OCc1cccc(F)c1 (centres undefined)	3	1.8	5	56*	i
COc1ccc(C2C(C#N)=C(N)N(Nc3ccccc3)C3=C2C(=O)CC(C)(C)C3)cc1C (centres undefined)	1	1.1	2	86*	i
CC(C)(C)n1nnnc1C(c1cccs1)N(Cc1cccnc1)Cc1ccccc1Cl (centres undefined)	-1	-0.22	2	100*	i
N#CC1=C(N)OC2=C(C(=O)CCC2)C1c1cccs1 (centres undefined)	1	-0.84	2	9	i
CN(C)c1ccc(NC(=O)Nc2ccc3snnc3c2)cc1	-4	3	3	1	i
CCN(CC)C1=NS(=O)(=O)c2cc([N+](=O)[O-])ccc21	-2	2	5	100*	i
CCc1ccc(S(=O)(=O)ON2C(=O)c3ccccc3C2=O)cc1	-2	-3.2	6	-5	i
O=C(N/N=C\c1cn(-c2ccccc2)nc1-c1ccccc1)c1ccc2c(c1)OCO2	0	-0.37	3	32	i
O=C(COc1ccccc1)NCc1ccccc1	x	0.53	2	-1	x
O=C(NCc1cccnc1)c1ccc(CN2CCc3ccccc3C2)cc1	2	-0.33	3	63*	x
Cc1csc(NC(=O)CSc2nnc(Cc3cccn3C)n2CCc2ccccc2)n1	-1	-0.18	2	51*	i
CCc1ccc(C2NC(=S)NC3=C2C(=O)N(c2ccccc2OC)C(c2ccc(CC)cc2)N3)cc1 (centres undefined)	-3	0.52	2	9	i
Nc1cc([N+](=O)[O-])ccc1O	-1	0.42	2	98*	i
O=C(CCc1ccccc1)Nc1nnc(-c2ccc3c(c2)CCCC3)o1	-6	-1	3	12	i
O=c1c2c([nH]c3ccccc13)CCCCC2	-1	-1.1	x	x	i
CCn1cc(C(=O)NCc2ccco2)c(=O)c2cc(S(=O)(=O)N3CCc4ccccc4C3)ccc21	-3	-0.071	2	97*	i
COC(=O)CS(=O)(=O)c1cc(Br)cc2c1N(C(C)=O)CC2	-1	-0.21	5	-4	i
Cc1ccc(S(=O)(=O)N2CCC(=O)N(C(COCc3ccc(Cl)c(Cl)c3)Cc3ccccc3)CC2)cc1 (centres undefined)	x	0.016	3	15	i

Screening data from PubChem.
